Test results reported in ChEMBL document CHEMBL1150807, “Daucane sesquiterpenes from Ferula hermonis” (J Nat Prod, 2001).
Values after ≈ are worked out from the molar mass of the structure shown. Active and inactive are the calls of the source. The calls are words filed in the database; no cut-off is given here.

Tests used:
[1] = system: Staphylococcus aureus; test: Antimicrobial activity against methicillin-resistant Staphylococcus aureus ATCC 43300; assay type: functional, organism-based
Procedure, shortened: (§1)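 Broth microdilution in duplicate. Samples are dissolved in DMSO, serially diluted in normal saline, and mixed with inoculum from subcultured organism diluted in its incubation broth. The top final concentration is 50 µg/mL for pure compounds and 500 µg/mL for crude extracts. Controls are tetracycline, growth and media blank. OD630 is read before and after incubation, and percent growth is plotted against concentration to give IC50/MIC. MBC is found by plating 5 µL from each duplicate on agar.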

[2] = system: Aspergillus fumigatus; test: Antimicrobial activity against Aspergillus fumigatus ATCC 90906; assay type: functional
Procedure, shortened: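 Growth was removed from a slant into 50 mL YPD broth for the inoculum. DMSO-dissolved samples were serially diluted in saline and run in duplicate, starting at a final 50 µg/mL for pure compounds and 500 µg/mL for extracts. Amphotericin B reference, growth and blank controls were included. Endpoints were read visually. MFC came from 5 µL of each duplicate transferred to agar.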

[3] = system: Mycobacterium intracellulare; test: Antimicrobial activity against Mycobacterium intracellular ATCC 23068; assay type: functional
Procedure, shortened: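 Inoculum was subcultured organism diluted in its incubation broth. Samples were dissolved in DMSO, serially diluted in saline and run in duplicate, with final concentrations starting at 50 µg/mL for pure compounds and 500 µg/mL for extracts. Tetracycline reference, growth and blank controls were included. Plates were inspected visually. MBC came from 5 µL of each well plated on agar.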

[4] = system: Pseudomonas aeruginosa; test: Antimicrobial activity against Pseudomonas aeruginosa ATCC 27853; assay type: functional
Procedure, shortened: (§2)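 Subcultured organism diluted in its incubation broth for the inoculum. Samples were dissolved in DMSO, serially diluted in normal saline and tested in duplicate, starting at a final 50 µg/mL for pure compounds and 500 µg/mL for extracts. Growth and media-only controls were included. OD630 was read before and after incubation, and IC50/MIC was taken from percent growth versus concentration. MFC/MBC came from 5 µL subcultured onto agar.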

[5] = system: Staphylococcus aureus; test: Antimicrobial activity against Staphylococcus aureus ATCC 29213; assay type: functional, organism-based; procedure, shortened: as §1
[6] = system: Candida albicans; test: Antimicrobial activity against Candida albicans ATCC 90028; assay type: functional; procedure, shortened: as §2
[7] = system: Cryptococcus neoformans; test: Antimicrobial activity against Cryptococcus neoformans ATCC 90113; assay type: functional; procedure, shortened: as §2

Row | SMILES | Activity [1] | Activity [2] | Activity [3] | Activity [4] | Activity [5] | Activity [6] | Activity [7] | IC50 [1] | MIC [2] | MIC [3] | MIC [4] | IC50 [5] | MIC [6] | MIC [7]
1 | CC(C)[C@]1(O)CC[C@]2(C)C[C@@H]3O[C@]3(C)C[C@H](O)[C@H]21 | inactive | inactive | inactive | inactive | inactive | inactive | inactive | – | – | – | – | – | – | –
2 | CC1=CC[C@@]2(C)CC[C@@](O)(C(C)C)[C@@H]2[C@@H](OC(=O)c2ccccc2)C1 | inactive | inactive | inactive | inactive | inactive | inactive | inactive | – | – | – | – | – | – | –
3 | CC1=CC[C@@]2(C)CC[C@@](O)(C(C)C)[C@@H]2[C@@H](O)C1 | inactive | inactive | inactive | inactive | inactive | inactive | inactive | – | – | – | – | – | – | –
4 | COc1cc(C(=O)OCC2=CC[C@@]3(C)CCC(C(C)C)=C3CC2)ccc1O | inactive | inactive | inactive | inactive | inactive | inactive | inactive | – | – | – | – | – | – | –
5 | CC(C)C1=C2CCC(COC(=O)c3ccc(O)cc3)=CC[C@@]2(C)CC1 | – | – | – | – | – | – | – | 2 µg/mL (≈ 5.87 µM) | 6.25 µg/mL (≈ 18.4 µM) | 6.25 µg/mL (≈ 18.4 µM) | 6.25 µg/mL (≈ 18.4 µM) | 1.5 µg/mL (≈ 4.41 µM) | 6.25 µg/mL (≈ 18.4 µM) | 6.25 µg/mL (≈ 18.4 µM)
